This is a sample that favours compounds with a hit; in the whole collection about 2% have one here.
SR-BI HDL uptake: inhibitors of SR-BI mediated HDL lipid uptake, primary screen, ldlA[mSR-BI] cells, fluorescence, single point | Scavenger receptor class B member 1 (Mus musculus), Q61009 | ldlA[mSR-BI] CHO cells, DiI-HDL uptake fluorescence, 3 h | inhibition, % at 12.5 µM | 320,000 compounds, 0.96% hits | AID 488896, 2010;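 active means mean replicate inhibition of at least 70% and a set share of replicates each scoring 70 or more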;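 further: 0% = median of neutral control wells and 100% = median of positive control wells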
ARNT-TACC3 inh: disruptors of ARNT/TACC3 protein interaction, primary screen, biochemical, AlphaScreen, single concentration; AID 623870, 2012; 390,000 compounds, 0.66% hits; AlphaScreen His-ARNT PAS-B/GST-TACC3 binding, luminescence; TACC3 fragment carries E629A point mutation; inhibition, % at 9.99 µM;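 active means mean inhibition of replicates at least 50% and at least half of replicates each reaching 50%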;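 further: 0% = complete ARNT plus TACC3 wells and 100% = ARNT alone without TACC3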
SR-BI DiI-HDL act: activators of SR-BI mediated DiI-HDL uptake, primary screen, ldlA[mSR-BI] CHO cells, DiI fluorescence; 3 h; 100 = double the neutral-control signal; activation, % at 12.5 µM; 320,000 compounds, 0.096% hits;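 active means mean replicate activation of at least 60% and every replicate at or above 60%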;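 further: 0% = median plate neutral-control signal and 100% = twice that signal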
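Material – SR-BI-overexpressing, LDLR-lacking CHO cells · Medium – BSA-supplemented, HEPES-buffered Ham's F12, pH 7.4 · Doses – single concentration · Times – compound with DiI-HDL co-incubation, 3 h at 37 °C · Measured by – bottom-read fluorescence, 550/595 nm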
XiGFP reactiv: activators of inactive X chromosome reactivation, primary screen, imaging, XiGFP fibroblasts, GFP high-content imaging, set 2. 360,000 compounds, 0.055% hits. AID 743238, 2013. activation, % at 7.58 µM. XiGFP mouse fibroblasts, % GFP-positive cells imaging, 3 d; cells co-treated with 5-aza-dC sensitizer; scaled so ellipticine positive control = 100%;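 active means mean normalized replicate activation at least 10% and every replicate at or above 10%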;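 further: 0% = median of on-plate neutral control wells and 100% = ellipticine 6 µM median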
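assay system = SV40-immortalized XiGFP fibroblast cells, line 68-5-11 | buffer or medium = DMEM plus 5-aza-dC sensitizer | doses = single-point pinned compound dosing | times = 3-day compound exposure, then 15 min fixation at room temperature | benchmarks = positive control ellipticine, 6 µM final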
sPLA2-III inh: human group III sPLA2 inhibitors, primary screen, biochemical, QFRET, BODIPY PC-A2 liposome substrate; inhibition, % at 12.2 µM; 370,000 compounds, 0.56% hits; QFRET BODIPY PC-A2 liposome hydrolysis, fluorescence;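 active means inhibition above mean plus 3 SD of compounds lying within the high and low control bounds, cut at about 19% in these data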;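 further: 0% = median of test compound wells and 100% = no enzyme DMSO wells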
NSD2 HMT inh: NSD2 histone methyltransferase inhibitors, primary screen, biochemical, AlphaScreen, single concentration, set 2; inhibition, % at 12.5 µM; 310,000 compounds, 0.54% hits; Histone-lysine N-methyltransferase NSD2 (Homo sapiens), O96028; AID 743445, 2014; NSD2 peptide methylation, 120 min; in the data active means inhibition above about 50%
Target sequence (O96028 whole entry, looked up): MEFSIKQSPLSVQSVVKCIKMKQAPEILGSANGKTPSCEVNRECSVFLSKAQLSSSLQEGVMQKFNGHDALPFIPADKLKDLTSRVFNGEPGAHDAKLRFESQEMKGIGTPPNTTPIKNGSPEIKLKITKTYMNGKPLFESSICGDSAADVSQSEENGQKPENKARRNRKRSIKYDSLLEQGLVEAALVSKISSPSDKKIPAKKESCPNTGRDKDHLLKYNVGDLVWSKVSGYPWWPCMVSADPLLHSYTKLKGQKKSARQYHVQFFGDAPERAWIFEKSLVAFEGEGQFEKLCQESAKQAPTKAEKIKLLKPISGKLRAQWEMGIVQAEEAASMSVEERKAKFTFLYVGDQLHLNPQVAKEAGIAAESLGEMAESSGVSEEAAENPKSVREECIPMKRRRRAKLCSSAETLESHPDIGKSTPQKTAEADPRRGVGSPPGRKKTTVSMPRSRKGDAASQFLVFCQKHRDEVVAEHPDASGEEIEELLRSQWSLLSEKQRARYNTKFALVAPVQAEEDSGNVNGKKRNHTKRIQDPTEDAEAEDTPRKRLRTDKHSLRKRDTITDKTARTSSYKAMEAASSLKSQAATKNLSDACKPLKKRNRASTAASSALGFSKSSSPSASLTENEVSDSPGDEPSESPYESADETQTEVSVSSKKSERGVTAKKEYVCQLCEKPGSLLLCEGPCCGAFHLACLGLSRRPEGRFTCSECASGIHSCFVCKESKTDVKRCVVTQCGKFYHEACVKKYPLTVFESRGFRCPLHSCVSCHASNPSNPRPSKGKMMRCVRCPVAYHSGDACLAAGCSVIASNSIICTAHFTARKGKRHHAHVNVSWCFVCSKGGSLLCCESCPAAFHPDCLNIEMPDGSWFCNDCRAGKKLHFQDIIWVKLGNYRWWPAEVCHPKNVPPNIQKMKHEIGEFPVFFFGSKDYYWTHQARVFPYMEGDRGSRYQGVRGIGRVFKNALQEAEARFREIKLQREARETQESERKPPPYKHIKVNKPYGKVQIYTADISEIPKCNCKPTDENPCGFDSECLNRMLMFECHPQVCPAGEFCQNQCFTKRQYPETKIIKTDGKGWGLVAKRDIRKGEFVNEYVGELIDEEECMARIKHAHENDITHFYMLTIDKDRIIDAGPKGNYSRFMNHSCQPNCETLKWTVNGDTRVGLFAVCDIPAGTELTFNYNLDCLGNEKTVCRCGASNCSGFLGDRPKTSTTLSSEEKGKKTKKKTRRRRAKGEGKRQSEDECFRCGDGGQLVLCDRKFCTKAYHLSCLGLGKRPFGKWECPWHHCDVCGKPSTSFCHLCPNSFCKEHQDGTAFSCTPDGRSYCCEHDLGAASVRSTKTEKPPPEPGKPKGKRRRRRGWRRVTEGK
Alpha artifact: AlphaScreen signal interference with preloaded methylated product, dose response, artefact control for NSD2 inhibitor project, biochemical, cherry-picked samples; shares compounds with NSD2 HMT inh; AlphaScreen artifact counterscreen, preloaded methylated H4 peptide; AC35, µM (highest dose often 10 µM), inactives show at the top dose activity change, negative = signal loss; 1,500 compounds, 9.4% hits; AID 1053174, 2014; call rule not given here
* = called active by the depositor.

For C/C(=N/Nc1nc(-c2ccccc2)cc(-c2ccc(F)cc2)n1)c1cccc(N)c1 the results were SR-BI HDL uptake 70, ARNT-TACC3 inh 4, SR-BI DiI-HDL act -70, XiGFP reactiv 0, sPLA2-III inh 4 and NSD2 HMT inh 3.
`COc1cc(/C=N/Nc2ccc([N+](=O)[O-])cc2S(=O)(=O)N2CCOCC2)cc(OC)c1OC` gave SR-BI HDL uptake 47, ARNT-TACC3 inh 0, SR-BI DiI-HDL act -47, XiGFP reactiv 0, sPLA2-III inh -3 and NSD2 HMT inh -2.
Screening CN(C)c1ccc(/C=C2/C[N+](C)(C)C/C(=C/c3ccc(N(C)C)cc3)C2=O)cc1 returned SR-BI HDL uptake 17, ARNT-TACC3 inh 17, SR-BI DiI-HDL act -17, XiGFP reactiv 0, sPLA2-III inh -96, NSD2 HMT inh 66* and Alpha artifact 9.5µM*.
Screening Cc1cc(C(=O)COC(=O)CN=C2NS(=O)(=O)c3ccccc32)c(C)n1CCc1ccc(Cl)cc1 returned SR-BI HDL uptake 39, ARNT-TACC3 inh -1, SR-BI DiI-HDL act -39, XiGFP reactiv 0, sPLA2-III inh -7 and NSD2 HMT inh 0.
`CC(C)(C)NC(=O)N1CCC(CO)(Cc2ccccc2Cl)CC1` gave SR-BI HDL uptake -13, ARNT-TACC3 inh -1, SR-BI DiI-HDL act 13, XiGFP reactiv 0, sPLA2-III inh 1 and NSD2 HMT inh -8.
For CCOc1ccccc1N(C)C(=O)c1cn(C)c(=O)c2ccccc12 the results were SR-BI HDL uptake -7, ARNT-TACC3 inh 20, SR-BI DiI-HDL act 7, XiGFP reactiv 0, sPLA2-III inh 5 and NSD2 HMT inh -3.
O=C(/C=C/c1ccco1)NC(=S)Nc1ccc(C(=O)O)cc1 was read as SR-BI HDL uptake -4, ARNT-TACC3 inh 9, SR-BI DiI-HDL act 4, XiGFP reactiv 0, sPLA2-III inh -5, NSD2 HMT inh 66* and Alpha artifact -5%.
Cc1cc([N+](=O)[O-])cc2c1NC(=O)C2(O)N1CCOCC1 (configuration not stated) was read as SR-BI HDL uptake -54, ARNT-TACC3 inh 9, SR-BI DiI-HDL act 54, XiGFP reactiv 0, sPLA2-III inh -1, NSD2 HMT inh 59* and Alpha artifact 2%.
For COc1ccc(C)cc1NC(=O)CCNC(=O)Cn1cnc2ccccc2c1=O the results were SR-BI HDL uptake 21, ARNT-TACC3 inh 1, SR-BI DiI-HDL act -21, XiGFP reactiv 0, sPLA2-III inh 2, NSD2 HMT inh 90* and Alpha artifact -1%.
`COc1ccccc1NC(=O)c1ccc(NC(=O)C2COc3ccccc3O2)cc1` (configuration not stated) gave SR-BI HDL uptake 52, ARNT-TACC3 inh -14, SR-BI DiI-HDL act -52, XiGFP reactiv 0, sPLA2-III inh -11, NSD2 HMT inh 76* and Alpha artifact 1%.
Screening O=C(CCc1nc(-c2ccccc2)no1)NC1CCCCC1 returned SR-BI HDL uptake -3, ARNT-TACC3 inh -1, SR-BI DiI-HDL act 3 and sPLA2-III inh -6.
For NC1=C(c2ccc([N+](=O)[O-])cc2)C(=O)CO1 the results were SR-BI HDL uptake -8, ARNT-TACC3 inh 1, SR-BI DiI-HDL act 8, XiGFP reactiv 0, sPLA2-III inh 6 and NSD2 HMT inh -4.
For COc1ccc2c(C)c(C(=O)N3CCN(Cc4ccccc4)CC3)oc2c1 the results were SR-BI HDL uptake 11, ARNT-TACC3 inh 0, SR-BI DiI-HDL act -11, XiGFP reactiv 0, sPLA2-III inh 1 and NSD2 HMT inh 31.
For COCCOc1ccc(C(F)(F)F)cc1N the results were SR-BI HDL uptake -12, ARNT-TACC3 inh -1, SR-BI DiI-HDL act 12, XiGFP reactiv 1, sPLA2-III inh 6 and NSD2 HMT inh 0.
Screening COc1cccc(CNC(=O)CSc2nnc3c(n2)[nH]c2ccccc23)c1 returned SR-BI HDL uptake -2, ARNT-TACC3 inh -4, SR-BI DiI-HDL act 2, XiGFP reactiv 0, sPLA2-III inh 1, NSD2 HMT inh 56* and Alpha artifact 3%.
`CN1/C(=C\C(=O)COC(=O)c2ccc(O)c(O)c2)C(C)(C)c2ccccc21` gave XiGFP reactiv 0, sPLA2-III inh -5, NSD2 HMT inh 56* and Alpha artifact -10%.
For O=C(NC1=NCCS1)c1csc2ccccc12 the results were SR-BI HDL uptake 2, ARNT-TACC3 inh 3, SR-BI DiI-HDL act -2, sPLA2-III inh 4, NSD2 HMT inh 70* and Alpha artifact -3%.
For COc1cccc(C2c3c(oc4ccccc4c3=O)C(=O)N2CCCN(C)C)c1OC (configuration not stated) the results were SR-BI HDL uptake 5, ARNT-TACC3 inh -3, SR-BI DiI-HDL act -5, sPLA2-III inh 4, NSD2 HMT inh 60* and Alpha artifact 0%.
`COc1ccc(NC2=CC(c3cccc(OC)c3)N(c3ccc(OC)cc3)C2=O)cc1` (configuration not stated) gave SR-BI HDL uptake 4, ARNT-TACC3 inh -18, SR-BI DiI-HDL act -4, XiGFP reactiv 0, sPLA2-III inh -11, NSD2 HMT inh 52* and Alpha artifact -8%.
`COc1ccc(/C=C(\C#N)C(=O)N2COCC2(C)C)cc1` gave SR-BI HDL uptake 0, ARNT-TACC3 inh 8, SR-BI DiI-HDL act 0, XiGFP reactiv 0, sPLA2-III inh 5, NSD2 HMT inh 59* and Alpha artifact 1%.
Screening O=C(O)c1ccc(NC(=O)c2cn(-c3ccccc3)nc2-c2ccccc2)cc1 returned SR-BI HDL uptake -11, ARNT-TACC3 inh -7, SR-BI DiI-HDL act 11, XiGFP reactiv 0, sPLA2-III inh -15 and NSD2 HMT inh 14.
`CCN(CC)CCN(Cc1cc2cc3c(cc2[nH]c1=O)OCO3)C(=S)NCc1ccco1` gave SR-BI HDL uptake 27, ARNT-TACC3 inh 4, SR-BI DiI-HDL act -27, XiGFP reactiv 0, sPLA2-III inh 8 and NSD2 HMT inh 13.
`O=[N+]([O-])c1ccc(Cl)c2cccnc12` gave SR-BI HDL uptake -28, ARNT-TACC3 inh -8, SR-BI DiI-HDL act 28, XiGFP reactiv 0, sPLA2-III inh 3 and NSD2 HMT inh -2.
